Activity calls are given as the source filed them. No cut-off for these calls is given here.
Columns and labels:
[1] = Upregulation of mitochondrial complex-2 expression in BCAEC at EC50 after 48 hrs by Western blot analysis in presence of L-NAME; format: functional; conditions: Bos taurus
[2] = Upregulation of mitochondrial complex-1 expression in BCAEC at EC50 after 48 hrs by Western blot analysis in presence of L-NAME; format: functional; conditions: Bos taurus
[3] = Upregulation of mitofilin expression in BCAEC at EC50 after 48 hrs by Western blot analysis in presence of L-NAME; format: functional; conditions: Bos taurus
[4] = Upregulation of porin expression in BCAEC at EC50 after 48 hrs by Western blot analysis in presence of L-NAME; format: functional; conditions: Bos taurus
[5] = target: T1, Citrate synthase, mitochondrial (Bos taurus) (UniProt Q29RK1); assay: Induction of citrate synthase activity in BCAEC at EC50 after 48 hrs in presence of L-NAME
T1 sequence (whole entry): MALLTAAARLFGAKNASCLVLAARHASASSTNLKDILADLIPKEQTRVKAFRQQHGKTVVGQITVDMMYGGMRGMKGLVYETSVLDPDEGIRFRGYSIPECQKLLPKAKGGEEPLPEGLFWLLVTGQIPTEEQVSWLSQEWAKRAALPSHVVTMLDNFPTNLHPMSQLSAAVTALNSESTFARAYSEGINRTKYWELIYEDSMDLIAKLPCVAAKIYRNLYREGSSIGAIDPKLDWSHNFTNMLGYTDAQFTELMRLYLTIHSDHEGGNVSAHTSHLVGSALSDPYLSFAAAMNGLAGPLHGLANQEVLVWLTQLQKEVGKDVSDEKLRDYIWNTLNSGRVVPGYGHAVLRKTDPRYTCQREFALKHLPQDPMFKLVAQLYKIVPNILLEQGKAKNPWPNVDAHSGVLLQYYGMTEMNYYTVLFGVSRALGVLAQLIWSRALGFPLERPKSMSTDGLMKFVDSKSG

[6] = Upregulation of mitochondrial complex-1 expression in BCAEC at EC50 after 48 hrs by Western blot analysis relative to control; format: functional; conditions: Bos taurus
[7] = Upregulation of porin expression in BCAEC at EC50 after 48 hrs by Western blot analysis; format: functional; conditions: Bos taurus
[8] = target: T2, Nitric oxide synthase 3 (Bos taurus, UniProt P29473); assay: Activation of eNOS in BCAEC assessed as increase in nitric oxide level after 10 mins by fluorometric analysis
T2 sequence (P29473 whole entry): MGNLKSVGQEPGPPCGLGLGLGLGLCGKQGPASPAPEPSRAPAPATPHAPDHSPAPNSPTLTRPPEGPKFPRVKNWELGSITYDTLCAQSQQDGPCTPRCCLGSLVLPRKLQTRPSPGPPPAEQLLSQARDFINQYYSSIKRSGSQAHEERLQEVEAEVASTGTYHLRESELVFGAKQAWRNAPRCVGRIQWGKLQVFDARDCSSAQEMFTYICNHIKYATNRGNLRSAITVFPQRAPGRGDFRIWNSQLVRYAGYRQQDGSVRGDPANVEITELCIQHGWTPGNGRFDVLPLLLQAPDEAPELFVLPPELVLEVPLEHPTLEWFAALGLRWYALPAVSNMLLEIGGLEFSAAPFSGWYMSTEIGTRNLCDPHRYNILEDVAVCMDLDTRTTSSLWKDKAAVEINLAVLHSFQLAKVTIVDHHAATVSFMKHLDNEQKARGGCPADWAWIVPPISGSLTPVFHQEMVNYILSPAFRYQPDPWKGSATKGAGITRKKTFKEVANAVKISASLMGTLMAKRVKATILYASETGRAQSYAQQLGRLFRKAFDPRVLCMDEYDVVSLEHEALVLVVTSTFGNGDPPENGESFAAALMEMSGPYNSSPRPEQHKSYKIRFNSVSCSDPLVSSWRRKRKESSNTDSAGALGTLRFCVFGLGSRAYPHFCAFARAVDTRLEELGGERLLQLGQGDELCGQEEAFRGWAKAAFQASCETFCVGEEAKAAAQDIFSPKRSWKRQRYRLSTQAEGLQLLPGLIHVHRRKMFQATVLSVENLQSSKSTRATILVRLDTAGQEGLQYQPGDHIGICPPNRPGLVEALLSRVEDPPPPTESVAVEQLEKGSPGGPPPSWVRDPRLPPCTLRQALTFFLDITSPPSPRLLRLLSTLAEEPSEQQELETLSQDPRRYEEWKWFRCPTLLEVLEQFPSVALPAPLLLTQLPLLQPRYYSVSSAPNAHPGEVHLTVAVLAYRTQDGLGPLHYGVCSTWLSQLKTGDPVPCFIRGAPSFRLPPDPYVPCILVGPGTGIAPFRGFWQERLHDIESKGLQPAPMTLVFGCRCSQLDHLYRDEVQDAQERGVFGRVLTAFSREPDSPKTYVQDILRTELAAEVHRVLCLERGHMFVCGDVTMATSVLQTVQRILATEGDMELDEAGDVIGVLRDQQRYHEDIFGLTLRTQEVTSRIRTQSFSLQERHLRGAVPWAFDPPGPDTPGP
Method in brief: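 Bovine coronary artery endothelial cells, in triplicate, were exposed to a range of concentrations of each compound. Medium was collected 10 min after treatment, and NO was quantified as nitrite/nitrate with a commercial kit. Sigmoidal concentration-response curves were fitted to the triplicate means to give EC50.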

[9] = target: T1, Citrate synthase, mitochondrial (Bos taurus); assay: Induction of citrate synthase activity in BCAEC at EC50 after 48 hrs relative to control
[10] = Upregulation of mitochondrial complex-1 expression in BCAEC at 100 nmol/L after 48 hrs by Western blot analysis; format: functional; conditions: Bos taurus
[11] = Upregulation of TFAM expression in BCAEC at EC50 after 48 hrs by Western blot analysis in presence of L-NAME; format: functional; conditions: Bos taurus
[12] = Upregulation of TFAM expression in BCAEC at EC50 after 48 hrs by Western blot analysis; format: functional; conditions: Bos taurus
[13] = Upregulation of mitochondrial complex-2 expression in BCAEC at EC50 after 48 hrs by Western blot analysis relative to control; format: functional; conditions: Bos taurus
[14] = Upregulation of mitofilin expression in BCAEC at EC50 after 48 hrs by Western blot analysis; format: functional; conditions: Bos taurus
[15] = Upregulation of mitochondrial complex-1 expression in BCAEC at 0.01 nmol/L after 48 hrs by Western blot analysis; format: functional; conditions: Bos taurus

Activity [5]	EC50 [8]	Activity [9]	Structure (SMILES)	Activity [1]	Activity [2]	Activity [3]	Activity [4]	Activity [6]	Activity [7]	Activity [10]	Activity [11]	Activity [12]	Activity [13]	Activity [14]	Activity [15]
inactive	1 nM	30%	CCOc1cc([C@H]2Oc3cc(O)cc(O)c3C[C@H]2O)ccc1O	inactive	inactive	inactive	inactive	inactive	Active						
inactive	2 nM	30%	Oc1cc(O)c2c(c1)O[C@H](c1ccc(O)c(O)c1)[C@H](O)C2 [(-)-EPICATECHIN]	inactive	inactive	inactive	inactive	20%	inactive	Active	inactive	Active	25%	Active	
inactive	0.006 nM	30%	CC(=O)Oc1cc(OC(C)=O)c2c(c1)O[C@H](c1ccc(OC(C)=O)c(OC(C)=O)c1)[C@H](OC(C)=O)C2 [EPICATECHIN PENTAACETATE]	inactive	inactive	inactive	inactive	60%	Active		inactive	Active	25%	Active	Active

— ChEMBL document CHEMBL2407003, “Effects of (-)-epicatechin and derivatives on nitric oxide mediated induction of mitochondrial proteins” (Bioorg Med Chem Lett, 2013)
